ABHD4 inh – ABHD4 (mouse) inhibition, primary FP screen; Q8VD66; purified mABHD4, FP-Rh probe fluorescence polarization; inhibition, % at 8.92 µM; actives 0.54% (n = 370,000); AID 720543;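 active means inhibition exceeding the mean over every tested compound plus 3 SD, cut at about 30% in these data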
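Assay system: Wild-type mouse ABHD4 protein | Medium: HEPES pH 7.0 buffer, 150 mM NaCl, 0.01% Pluronic F-127 | Incubation: Enzyme–compound pre-incubation 45 min, then probe 60 min, both 25 °C | Technique: Fluorescence polarization with parallel and perpendicular emission, 525/598 nm | Evaluation: % inhibition of FP-Rh probe binding versus controls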
SIAE inh – human SIAE inhibition, primary screen; Q9HAT2; inhibition, % at 9.66 µM; actives 0.69% (n = 370,000); SIAE FP-Rh probe binding, fluorescence polarization;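 active means inhibition above a cutoff: mean of compounds within the control limits plus 3 SD of those, cut at about 17% in these data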
HTRA1 inh – blocks human HTRA1 serine peptidase | Q92743 | recombinant HTRA1, FP-rhodamine activity-based probe, fluorescence polarization | inhibition, % at 5.96 µM | actives 0.5% (n = 340,000); in the data active means inhibition above about 36%
TCR CD3 inh – blocks the human TCR-CD3 interaction. TAMRA-labeled TCR probe fluorescence, biochemical. actives 0.37% (n = 360,000). inhibition, % at 9.4 µM; in the data active means inhibition above about 19%;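 further: recombinant mutant TCR 2C K166C tagged with TAMRA read by polarization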
PRMT1 FP inh – PRMT1 (human) inhibition, primary screen. recombinant PRMT1, activity-based probe fluorescence polarization. inhibition, % at 2.79 µM. actives 1.3% (n = 370,000);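 active means inhibition above about 21% made by adding two undisclosed values, limit read from the data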
Target sequence (Q99873 whole entry, looked up): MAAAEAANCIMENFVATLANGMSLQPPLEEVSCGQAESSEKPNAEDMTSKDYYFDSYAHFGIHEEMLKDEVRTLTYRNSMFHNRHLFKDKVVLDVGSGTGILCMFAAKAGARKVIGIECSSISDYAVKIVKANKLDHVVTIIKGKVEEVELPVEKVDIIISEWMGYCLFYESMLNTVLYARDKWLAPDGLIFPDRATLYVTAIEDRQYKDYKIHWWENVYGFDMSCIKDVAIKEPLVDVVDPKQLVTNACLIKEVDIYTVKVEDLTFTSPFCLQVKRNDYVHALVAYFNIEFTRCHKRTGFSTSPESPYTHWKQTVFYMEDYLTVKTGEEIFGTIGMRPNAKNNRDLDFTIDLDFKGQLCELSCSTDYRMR
SIAE confirm – confirmation of human SIAE inhibitors; AID 1117263; inhibition, % at 9.66 µM; actives 13% (n = 2,300); SIAE FP-Rh activity-based probe, fluorescence polarization; shares compounds with SIAE inh;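 active means mean inhibition of the replicates above the hit cutoff set in the primary screen, cut at about 17% in these data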;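 further: inhibitors lower polarization as more probe stays unbound to SIAE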
Large screens that a line does not name were inactive (follow-up assays come after a bar, where shown). Only some compounds are listed: those with a hit (about 2.6% of all), similar ones and a draw of the others.

CCOC(=O)C(O)(C1C(=O)CC(C)(C)CC1=O)C(F)(F)F (stereo unspecified)	SIAE inh 33 | SIAE confirm 19
COc1ccc(CCC(=O)OCC(=O)Nc2ccccc2)cc1	none
O=C(O)CSc1nnc(Nc2ccccc2)n1-c1ccccc1	SIAE inh 18 | SIAE confirm inactive
CCCCCCCC[n+]1cccc(C(=O)N(CC)CC)c1	none
CCN(CC)CCNc1nc2c(c(=O)[nH]c(=O)n2C)n1CCCc1ccccc1	SIAE inh 19 | SIAE confirm inactive
NC(=O)N/N=C/c1ccc(-c2ccc([N+](=O)[O-])cc2)o1	none
O=c1[nH][nH]c(=O)n1-c1ccccc1	SIAE inh 20 | SIAE confirm inactive
O=C1CC(SCCc2nc3ccccc3[nH]2)C(=O)N1c1ccc(F)cc1 (stereo unspecified)	none
C[C@@H]1CN([C@H](C)CO)C(=O)c2cc(NC(=O)Nc3ccc(F)cc3)ccc2O[C@@H](C)CCCCO[C@@H]1CN(C)C(=O)CCCN(C)C	none (no result: HTRA1 inh)
COc1ccc(Cl)cc1C(=O)NNC(=O)CNC(=O)c1ccc(C)s1	none
Cn1ncc(Br)c1N1C(=O)CCC1=O	SIAE inh 20 (no result: HTRA1 inh) | SIAE confirm inactive
COc1ccc(CCC(=O)Nc2cccc(S(=O)(=O)N3CCOCC3)c2)cc1OC	none
CC(=O)c1ccc(Sc2ccccc2N)c([N+](=O)[O-])c1	none (no result: HTRA1 inh)
CC(C)(C)c1cc(C(=O)C[n+]2ccc(C(=O)NCCCO)cc2)cc(C(C)(C)C)c1O	SIAE inh 17.9 | SIAE confirm inactive
Cc1cc(Nc2ccccc2C(=O)O)nc2nc3ccccc3c(=O)n12	SIAE inh 23 | SIAE confirm inactive
Cc1ccc(C)c(OC(=O)c2cccnc2)c1	none (no result: ABHD4 inh, SIAE inh, TCR CD3 inh, PRMT1 FP inh)
O=C(Sc1cccc2cccnc12)c1ccccc1Br	none
CCCCNC(=O)C[C@@H]1C[C@@]2(C(=O)OC)CCCCC=C2N(Cc2ccccc2)C1=O	SIAE inh 22 (no result: HTRA1 inh) | SIAE confirm inactive
N#Cc1[nH]nc2nc[nH]c(=O)c12	none (no result: HTRA1 inh)
CCOc1ccc(/C=N/Nc2cc(C)nc(N3CCOCC3)n2)cc1	none
COc1ccc(NC(=O)CN(C)C(=O)Cn2c(=O)oc3ccccc32)cc1	none
COC(=O)Nc1ncc(CN2CCc3ccccc3C2)s1	SIAE inh 78 | SIAE confirm inactive
CCOc1ccc2[nH]c3c(NCCO)ncnc3c2c1	none
CC(C)CNC(=O)C1Nc2ccccc2C2C=CCC12 (stereo unspecified)	SIAE inh 20 | SIAE confirm inactive
CCC1OC23CCCCC2C(C#N)(C(=N)O3)C1(C#N)C#N (stereo unspecified)	none
CCCCn1c(N)c(N(CCOC)C(=O)CSc2ccc([N+](=O)[O-])cc2)c(=O)[nH]c1=O	none
CC1CC(C)(C)CC2(C1)NC(=O)N(CC(=O)N(C)Cc1nc3ccccc3c(=O)[nH]1)C2=O (stereo unspecified)	SIAE inh 19 | SIAE confirm inactive
Cc1ccc(Nc2cc(C)nn2-c2nc(C)cc(C)n2)cc1	none
O=C(NCC1CCCO1)c1nnc(Cc2ccc(F)cc2)o1 (stereo unspecified)	SIAE inh 18 | SIAE confirm inactive
Cc1ccc(Cl)cc1NC(=O)CN1C(=O)NC2(CCCCCC2)C1=O	SIAE inh 45 | SIAE confirm inactive
O=C(CCc1ccccc1)Nc1cccc(S(=O)(=O)N2CCOCC2)c1	SIAE inh 25 | SIAE confirm inactive
COc1c(Cl)cc(C(=O)NN)cc1Cl	none
CCn1c(=O)n(CC)c2cc(N3CCCC3)c(NC(=O)c3c(F)cccc3F)cc21	none
C=CC(=O)Nc1cccc(Oc2cc(Cl)nc3[nH]ccc23)c1	none
Cn1c(=O)oc2cc(S(=O)(=O)N3CCC(C(=O)N4CCN(c5ccccc5)CC4)CC3)ccc21	none
CC(C)[C@H](NC(=O)c1ccc(Cl)cc1Cl)C(=O)N1CCC[C@H]1C(=O)NCCc1ccccc1Cl	none (no result: HTRA1 inh)
COc1ccc(C(=O)Oc2ccc3c(C)cc(=O)oc3c2C(C)=O)cc1	SIAE inh 17 | SIAE confirm inactive
Cc1ccc(/C=C/C(=O)Nc2ccc(Oc3ccccc3)cc2)o1	none
COc1ccc(N2C(=O)CC(Sc3nccc(C)n3)C2=O)cc1 (stereo unspecified)	none
O=C1NC[C@@H](CCCCN2CCN(Cc3ccccc3)C(=O)C2=O)N(CCC2CCCCC2)C1=O	SIAE inh 18 (no result: HTRA1 inh) | SIAE confirm inactive
CC(C)Cc1nnc(NS(=O)(=O)c2ccc(Cl)cc2)s1	SIAE inh 27 | SIAE confirm inactive
Nc1ccc(O)c([N+](=O)[O-])c1	none
COc1ccccc1/C=C/C(=O)NCC(=O)N1CCC(N(C)C2CCCC2)CC1	none
CCc1ccc(CNc2ccc3c(c2)ncn3CC)cc1	none
Cc1ccc(C=C2C(=O)c3ccccc3C2=O)o1	none
CCOc1ccc(OCC)c(NC(=O)Nc2ccc3c(c2)N(C)C(=O)CS3)c1	SIAE inh 21.8 | SIAE confirm inactive
O=C1CC(=O)N(CCNc2ncc(C(F)(F)F)cc2Cl)C(=O)N1	none
Cc1ccc(-n2c([S-])c(C(=O)Nc3ccc(OC(F)F)cc3)[n+]3ccc(C(=O)NCCO)cc23)cc1C	SIAE inh 18 | SIAE confirm inactive
O=C(COC(=O)C1CC(=O)N(c2ccccc2)C1)c1ccccc1 (stereo unspecified)	none
CCN(C(=O)Cn1cc(C(F)(F)F)ccc1=O)C1CCS(=O)(=O)C1 (stereo unspecified)	none
Oc1oc(-c2ccco2)nc1C=Nc1cccc(Cl)c1	none
O=C(O)c1ccc(Nc2cccc(F)c2)c([N+](=O)[O-])c1	SIAE inh 20 | SIAE confirm inactive
O=C(CCNC(=O)c1ccc(Br)cc1)Nc1ncccc1O	SIAE inh 24 | SIAE confirm inactive
O=C(NCC1CCCO1)c1ccccc1 (stereo unspecified)	SIAE inh 17 | SIAE confirm inactive
C=CC(=O)Nc1cccc(Oc2nc(Nc3ccc(N4CCN(C)CC4)cc3OC)ncc2Cl)c1	SIAE inh 20 (no result: HTRA1 inh) | SIAE confirm inactive
CC(=O)Nc1c(NC(C)(C)C)c2ccccc2oc1=O	SIAE inh 21 | SIAE confirm inactive
COCCN(CCOC)C(=S)Nc1cc(S(=O)(=O)N(C)C)ccc1C	SIAE inh 20 | SIAE confirm inactive
Nn1c(Nc2ccccc2)nc2ccccc21	SIAE inh 23 | SIAE confirm inactive
